Source: ChEMBL document CHEMBL4308874, “Discovery and optimization of 3,4,5-trimethoxyphenyl substituted triazolylthioacetamides as potent tubulin polymerization inhibitors” (Bioorg Med Chem Lett, 2019)

How the values were obtained:
MCF7 = experiment: Cytotoxicity against human MCF7 cells assessed as inhibition of cell growth after 48 hrs by MTT assay; assay type: functional, cell-based; details: MCF7, 48 h
HCT-116 = experiment: Cytotoxicity against human HCT116 cells assessed as inhibition of cell growth after 48 hrs by MTT assay; assay type: functional, cell-based; details: HCT-116, 48 h
HT-29 = experiment: Cytotoxicity against human HT-29 cells assessed as inhibition of cell growth after 48 hrs by MTT assay; assay type: functional, cell-based; details: HT-29, 48 h
HeLa [1] = experiment: Cytotoxicity against human HeLa cells assessed as inhibition of cell growth after 48 hrs by MTT assay; assay type: functional, cell-based
Tubulin (Homo sapiens) = Tubulin (Homo sapiens) (UniProt P68371+Q9H4B7+P0DPH7+P68366+Q13509+Q71U36+P04350+Q3ZCM7+P07437+P68363+Q9BQE3+Q6PEY2+Q13885+Q9BVA1+Q9BUF5); experiment: Inhibition of tubulin (unknown origin) polymerization at 10 uM relative to control; assay type: protein-complex assay
Summary of the method: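 Tubulin polymerization inhibition measured with compound at a final concentration of 10 μM, expressed as percent inhibition.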

HEK293 = experiment: Cytotoxicity against HEK293 cells assessed as inhibition of cell growth after 48 hrs by MTT assay; assay type: cell-based; details: Homo sapiens, HEK293, 48 h
HeLa [2] = experiment: Cell cycle arrest in human HeLa cells assessed as accumulation at S phase at 0.25 uM after 48 hrs by propidium iodide staining based flow cytometry (reference value: 20.31%); assay type: functional
HeLa [3] = experiment: Cell cycle arrest in human HeLa cells assessed as accumulation at G0/G1 phase at 0.5 uM after 48 hrs by propidium iodide staining based flow cytometry (reference value: 66.77%); assay type: functional
HeLa [4] = experiment: Cell cycle arrest in human HeLa cells assessed as accumulation at G2/M phase after 48 hrs by propidium iodide staining based flow cytometry; assay type: functional
HeLa [5] = experiment: Cell cycle arrest in human HeLa cells assessed as accumulation at G2/M phase at 0.25 uM after 48 hrs by propidium iodide staining based flow cytometry (reference value: 12.91%); assay type: functional
HeLa [6] = experiment: Cell cycle arrest in human HeLa cells assessed as accumulation at S phase at 0.5 uM after 48 hrs by propidium iodide staining based flow cytometry (reference value: 20.31%); assay type: functional
HeLa [7] = experiment: Cell cycle arrest in human HeLa cells assessed as accumulation at G2/M phase at 0.5 uM after 48 hrs by propidium iodide staining based flow cytometry (reference value: 12.91%); assay type: functional
HeLa [8] = experiment: Cell cycle arrest in human HeLa cells assessed as accumulation at G0/G1 phase at 0.25 uM after 48 hrs by propidium iodide staining based flow cytometry (reference value: 66.77%); assay type: functional
Tubulin = experiment: Inhibition of tubulin (unknown origin) polymerization; assay type: protein-complex assay, Homo sapiens

Row | inhibition (Tubulin (Homo sapiens)) [%] | Structure (SMILES) | IC50 (MCF7) [µM] | IC50 (HCT-116) [µM] | IC50 (HT-29) [µM] | IC50 (HeLa [1]) [µM] | other results
1 | – | COc1ccc(NC(=O)CSc2nnc(-c3cc(OC)c(OC)c(OC)c3)[nH]2)cc1 | > 100 | > 100 | > 100 | > 100 | –
2 | 19 | CCCc1ccc(NC(=O)CSc2nnc(-c3cc(OC)c(OC)c(OC)c3)n2N)cc1 | 41.2 | 41.8 | 50.8 | 18.7 | –
3 | – | COc1cccc(NC(=O)CSc2nnc(-c3cc(OC)c(OC)c(OC)c3)n2N)c1 | 52.6 | – | 3.15 | – | –
4 | – | COc1cc(-c2nnc(SCC(=O)Oc3ccc(C)cc3)n2N)cc(OC)c1OC | > 100 | > 100 | > 100 | > 100 | –
5 | 11 | CCc1ccc(NC(=O)CSc2nnc(-c3cc(OC)c(OC)c(OC)c3)[nH]2)cc1 | > 100 | > 100 | > 100 | 33.9 | –
6 | – | COc1cc(-c2nnc(SCC(=O)Nc3ccc(N4CCCCC4)cc3)n2N)cc(OC)c1OC | > 100 | > 100 | 75.3 | 54.9 | –
7 | 18 | COc1cc(-c2nnc(SCC(=O)Nc3ccc(C)c(C)c3)n2N)cc(OC)c1OC | > 100 | > 100 | 1.21 | 0.88 | –
8 | – | COc1ccc(NC(=O)CSc2nnc(-c3cc(OC)c(OC)c(OC)c3)n2N)cc1O | > 100 | > 100 | > 100 | 34.8 | –
9 | – | COc1cc(-c2nnc(SCC(=O)Nc3ccc(C)cc3)[nH]2)cc(OC)c1OC | > 100 | > 100 | > 100 | > 100 | –
10 | – | COc1cc(-c2nnc(SCC(=O)Nc3ccc(N(C)C)cc3)n2N)cc(OC)c1OC | > 100 | > 100 | 43.1 | 23.8 | –
11 | – | COc1ccc(/C=C\c2cc(OC)c(OC)c(OC)c2)cc1O [COMBRETASTATIN A4] | – | – | 1.96 | 0.007 | –
12 | 17 | COc1cc(-c2nnc(SCC(=O)Nc3ccc(C)cc3)n2-n2cccc2)cc(OC)c1OC | > 100 | 26.6 | 2.94 | > 100 | –
13 | 24 | COc1ccc(NC(=O)CSc2nnc(-c3cc(OC)c(OC)c(OC)c3)n2N)cc1 | > 100 | 61.1 | 15.2 | 2.96 | –
14 | – | CCCc1ccc(NC(=O)CSc2nnc(-c3cc(OC)c(OC)c(OC)c3)[nH]2)cc1 | > 100 | > 100 | > 100 | > 100 | –
15 | – | COc1cc(-c2nnc(SCC(=O)Nc3c(C)cc(C)cc3C)n2N)cc(OC)c1OC | > 100 | > 100 | > 100 | 82.8 | –
16 | – | COc1ccc(NC(=O)CSc2nnc(-c3cc(OC)c(OC)c(OC)c3)n2-n2cccc2)cc1 | > 100 | > 100 | > 100 | > 100 | –

Row | inhibition (Tubulin (Homo sapiens)) [%] | Structure (SMILES) | IC50 (MCF7) [µM] | IC50 (HCT-116) [µM] | IC50 (HT-29) [µM] | IC50 (HeLa [1]) [µM] | other results
17 | 21 | COc1cc(-c2nnc(SCC(=O)N(C)c3ccc(C)cc3)n2N)cc(OC)c1OC | > 100 | > 100 | > 100 | 21.3 | –
18 | – | COc1ccc(NC(=O)CSc2nnc(-c3cc(OC)c(OC)c(OC)c3)n2N)cc1OC | > 100 | > 100 | > 100 | 54.2 | –
19 | 25 | COc1ccccc1NC(=O)CSc1nnc(-c2cc(OC)c(OC)c(OC)c2)n1N | > 100 | 82.9 | 0.13 | 0.16 | IC50 (HEK293): > 100 µM
20 | – | COc1cc(-c2nnc(SCC(=O)Nc3ccc(C(C)C)cc3)n2N)cc(OC)c1OC | > 100 | 74.8 | > 100 | 13.7 | –
21 | 38 | CCc1ccc(NC(=O)CSc2nnc(-c3cc(OC)c(OC)c(OC)c3)n2N)cc1 | 25.4 | 71.4 | 0.84 | 0.05 | Activity (HeLa [2]): 25.35%; Activity (HeLa [3]): 43.23%; Activity (HeLa [4]): Dose-dependent effect; Activity (HeLa [5]): 27.3%; Activity (HeLa [6]): 2%; IC50 (HEK293): > 100 µM; Activity (HeLa [7]): 54.77%; Activity (HeLa [8]): 47.35%
22 | 25 | COc1cc(-c2nnc(SCC(=O)Nc3cccc(C)c3)n2N)cc(OC)c1OC | 47.1 | > 100 | 4.87 | 2.96 | –
23 | – | COc1ccc(NC(=O)CSc2nnc(-c3cc(OC)c(OC)c(OC)c3)n2-n2cccc2)cc1OC | > 100 | > 100 | > 100 | > 100 | –
24 | – | COc1cc(-c2nnc(SCC(=O)c3ccc(Cl)cc3)n2-n2cccc2)cc(OC)c1OC | > 100 | > 100 | > 100 | > 100 | –
25 | – | COc1cc(-c2nnc(SCC(=O)Nc3ccc(C(C)(C)C)cc3)n2N)cc(OC)c1OC | > 100 | > 100 | > 100 | 49.6 | –
26 | – | COc1cc(-c2nnc(SCC(=O)c3ccc(C)cc3)n2-n2cccc2)cc(OC)c1OC | > 100 | > 100 | > 100 | > 100 | –
27 | – | COc1cc(-c2nnc(SCC(=O)NC3CCCCC3)n2N)cc(OC)c1OC | 80.6 | > 100 | > 100 | 59.7 | –
28 | – | COc1cccc(NC(=O)CSc2nnc(-c3cc(OC)c(OC)c(OC)c3)[nH]2)c1 | > 100 | > 100 | > 100 | > 100 | –
29 | 55 | COc1cc(-c2nnc(SCC(=O)Nc3ccc(C)cc3)n2N)cc(OC)c1OC | 26.8 | – | 0.82 | 1.61 | IC50 (Tubulin): 5.9 µM
30 | – | COc1ccc(NC(=O)CSc2nnc(-c3cc(OC)c(OC)c(OC)c3)[nH]2)cc1O | > 100 | > 100 | > 100 | > 100 | –
31 | – | COc1cc(-c2nnc(SCC(=O)Nc3ccc(C)cc3F)n2N)cc(OC)c1OC | > 100 | > 100 | 0.13 | 0.04 | IC50 (HEK293): 61.1 µM
